Laboratory results reported in ChEMBL document CHEMBL1126625, “7-Azetidinylquinolones as antibacterial agents. Synthesis and structure-activity relationships” (J Med Chem, 1993).
Values after ≈ are worked out from the molar mass of the structure shown. Each block holds one compound with its values, some of them ahead of it.

Legend:
Mus musculus [1] = experiment: Blood level after oral administration in mice (50 mg/kg) was determined (area under the concentration-time curve recorded at 0.5, 1, 2, and 4 hour after dosing); format: ADME, organism-based; set-up: dose 50 mg/kg, time < 4 hr, route oral; settings: in vivo
In short: (§1)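 Single oral dose of 50 mg/kg to mice. Blood taken from groups of six mice at 0.5, 1, 2 and 4 h after dosing. Serum levels measured by disk agar diffusion bioassay with Bacillus subtilis ATCC 6633 on Seed Agar, plates incubated 18 h at 37 °C, giving total activity in serum. AUC 0-4 h expressed as μg/mL […].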

Bacillus cereus = experiment: Minimum inhibitory concentration (MIC) preventing growth of Bacillus cereus; format: functional
Bacillus subtilis = experiment: Minimum inhibitory concentration (MIC) preventing growth of Bacillus subtilis; format: functional
Escherichia coli [2] = experiment: Minimum inhibitory concentration (MIC)preventing growth of Escherichia coli; format: functional
Escherichia coli [3] = experiment: Efficacy on systemic infections after oral administration in mice was determined against Escherichia coli HM-42; format: functional
In short: (§2)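 Mouse protection test using 4 groups of 10 mice. Mice were infected intraperitoneally with a bacterial suspension slightly above LD100. A single oral dose was given immediately after infection, with four doses, one per group, chosen from in vitro activity. Survival was scored after one week, and ED50 (total mg/kg protecting 50% of mice) was interpolated from group survival rates.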

Klebsiella pneumoniae = experiment: Minimum inhibitory concentration (MIC)preventing growth of Klebsiella pneumoniae; format: functional
Morganella morganii = experiment: Minimum inhibitory concentration (MIC) preventing growth of Morganella morganii; format: functional
Pseudomonas aeruginosa [4] = experiment: Efficacy on systemic infections after oral administration in mice was determined against Pseudomonas aeruginosa HS-116; format: functional; in short: as §2
Proteus vulgaris = experiment: Minimum inhibitory concentration (MIC) preventing growth of Proteus vulgaris; format: functional
[5] = system: Staphylococcus epidermidis; experiment: Minimum inhibitory concentration (MIC) preventing growth of Staphylococcus epidermidis; format: functional
Staphylococcus aureus [6] = experiment: Minimum inhibitory concentration (MIC) preventing growth of […]; format: functional
Staphylococcus aureus [7] = experiment: Efficacy on systemic infections after oral administration in mice was determined against […] HS-93; format: functional; in short: as §2
Enterococcus faecalis = experiment: Minimum inhibitory concentration (MIC) preventing growth of Streptococcus faecalis ATCC 10541; format: functional
Enterobacter cloacae = experiment: Minimum inhibitory concentration (MIC)preventing growth of Enterobacter cloacae; format: functional
Pseudomonas aeruginosa [8] = experiment: Minimum inhibitory concentration (MIC)preventing growth of Pseudomonas aeruginosa; format: functional
Mus musculus [9] = experiment: Blood level after oral administration in mice (50 mg/kg) was determined by bioassay procedure and represent total activity present in the serum; format: ADME, organism-based; settings: in vivo; in short: as §1

- AUC (Mus musculus [1]): 8.4 µg·h/mL
- MIC (Bacillus cereus): 0.25 mg/L (≈ 0.724 µM)
- MIC (Bacillus subtilis): 0.06 mg/L (≈ 0.174 µM)
- MIC (Escherichia coli [2]): 0.06 mg/L (≈ 0.174 µM)
- MIC (Klebsiella pneumoniae): 0.06 mg/L (≈ 0.174 µM)
- MIC (Morganella morganii): 0.06 mg/L (≈ 0.174 µM)
- MIC (Proteus vulgaris): 0.25 mg/L (≈ 0.724 µM)
- MIC [5]: 0.25 mg/L (≈ 0.724 µM)
- MIC (Staphylococcus aureus [6]): 0.25 mg/L (≈ 0.724 µM)
- MIC (Enterococcus faecalis): 1 mg/L (≈ 2.9 µM)
- MIC (Enterobacter cloacae): 0.12 mg/L (≈ 0.347 µM)
- MIC (Pseudomonas aeruginosa [8]): 2 mg/L (≈ 5.79 µM)
Compound: CNC1(C)CN(c2cc3c(cc2F)c(=O)c(C(=O)O)cn3C2CC2)C1
- ED50 (Escherichia coli [3]): 1.9 mg/kg
- ED50 (Pseudomonas aeruginosa [4]): 69.8 mg/kg
- ED50 (Staphylococcus aureus [7]): 16.5 mg/kg

- AUC (Mus musculus [9]): 4.6 µg·h/mL
- MIC (Bacillus cereus): 0.25 mg/L (≈ 0.692 µM)
- MIC (Bacillus subtilis): 0.06 mg/L (≈ 0.166 µM)
- MIC (Escherichia coli [2]): 0.25 mg/L (≈ 0.692 µM)
- MIC (Klebsiella pneumoniae): 0.06 mg/L (≈ 0.166 µM)
- MIC (Morganella morganii): 0.5 mg/L (≈ 1.38 µM)
- MIC (Proteus vulgaris): 0.5 mg/L (≈ 1.38 µM)
- MIC [5]: 0.25 mg/L (≈ 0.692 µM)
- MIC (Staphylococcus aureus [6]): 0.25 mg/L (≈ 0.692 µM)
- MIC (Enterococcus faecalis): 0.5 mg/L (≈ 1.38 µM)
- MIC (Enterobacter cloacae): 0.25 mg/L (≈ 0.692 µM)
- MIC (Pseudomonas aeruginosa [8]): 4 mg/L (≈ 11.1 µM)
Compound: CNC1(C)CN(c2cc3c(cc2F)c(=O)c(C(=O)O)cn3C(C)(C)C)C1

- AUC (Mus musculus [1]): 7 µg·h/mL
- MIC (Bacillus cereus): 0.12 mg/L (≈ 0.362 µM)
- MIC (Bacillus subtilis): 0.06 mg/L (≈ 0.181 µM)
- MIC (Escherichia coli [2]): 0.06 mg/L (≈ 0.181 µM)
- MIC (Klebsiella pneumoniae): 0.12 mg/L (≈ 0.362 µM)
- MIC (Morganella morganii): 0.06 mg/L (≈ 0.181 µM)
- MIC (Proteus vulgaris): 0.06 mg/L (≈ 0.181 µM)
- MIC [5]: 0.12 mg/L (≈ 0.362 µM)
- MIC (Staphylococcus aureus [6]): 0.12 mg/L (≈ 0.362 µM)
- MIC (Enterococcus faecalis): 0.5 mg/L (≈ 1.51 µM)
- MIC (Enterobacter cloacae): 0.12 mg/L (≈ 0.362 µM)
- MIC (Pseudomonas aeruginosa [8]): 0.5 mg/L (≈ 1.51 µM)
Compound: CC1(N)CN(c2cc3c(cc2F)c(=O)c(C(=O)O)cn3C2CC2)C1
- ED50 (Escherichia coli [3]): 2.7 mg/kg
- ED50 (Pseudomonas aeruginosa [4]): 62.2 mg/kg
- ED50 (Staphylococcus aureus [7]): 36.1 mg/kg

The next lines start with the compound.

Compound: CC1(N)CN(c2nc3c(cc2F)c(=O)c(C(=O)O)cn3C(C)(C)C)C1
- AUC (Mus musculus [9]): 11.3 µg·h/mL
- MIC (Bacillus cereus): 0.12 mg/L (≈ 0.344 µM)
- MIC (Bacillus subtilis): 0.015 mg/L (≈ 0.0431 µM)
- MIC (Escherichia coli [2]): 0.06 mg/L (≈ 0.172 µM)
- MIC (Klebsiella pneumoniae): 0.015 mg/L (≈ 0.0431 µM)
- MIC (Morganella morganii): 0.12 mg/L (≈ 0.344 µM)
- MIC (Proteus vulgaris): 0.25 mg/L (≈ 0.718 µM)
- MIC [5]: 0.12 mg/L (≈ 0.344 µM)
- MIC (Staphylococcus aureus [6]): 0.12 mg/L (≈ 0.344 µM)
- MIC (Enterococcus faecalis): 1 mg/L (≈ 2.87 µM)
- MIC (Enterobacter cloacae): 0.12 mg/L (≈ 0.344 µM)
- MIC (Pseudomonas aeruginosa [8]): 2 mg/L (≈ 5.74 µM)

Compound: CN(C)C1CN(c2cc3c(cc2F)c(=O)c(C(=O)O)cn3C2CC2)C1
- AUC (Mus musculus [1]): 10.6 µg·h/mL
- MIC (Bacillus cereus): 0.12 mg/L (≈ 0.347 µM)
- MIC (Bacillus subtilis): 0.015 mg/L (≈ 0.0434 µM)
- MIC (Escherichia coli [2]): 0.06 mg/L (≈ 0.174 µM)
- ED50 (Escherichia coli [3]): 1.3 mg/kg
- MIC (Klebsiella pneumoniae): 0.015 mg/L (≈ 0.0434 µM)
- MIC (Morganella morganii): 0.12 mg/L (≈ 0.347 µM)
- ED50 (Pseudomonas aeruginosa [4]): 44.5 mg/kg
- MIC (Proteus vulgaris): 0.12 mg/L (≈ 0.347 µM)
- MIC [5]: 0.12 mg/L (≈ 0.347 µM)
- MIC (Staphylococcus aureus [6]): 0.12 mg/L (≈ 0.347 µM)
- ED50 (Staphylococcus aureus [7]): 35.6 mg/kg
- MIC (Enterococcus faecalis): 1 mg/L (≈ 2.9 µM)
- MIC (Enterobacter cloacae): 0.06 mg/L (≈ 0.174 µM)
- MIC (Pseudomonas aeruginosa [8]): 2 mg/L (≈ 5.79 µM)

Compound: CC1(N)CN(c2cc3c(cc2F)c(=O)c(C(=O)O)cn3C(C)(C)C)C1
- AUC (Mus musculus [9]): 5.4 µg·h/mL
- MIC (Bacillus cereus): 0.25 mg/L (≈ 0.72 µM)
- MIC (Bacillus subtilis): 0.06 mg/L (≈ 0.173 µM)
- MIC (Escherichia coli [2]): 0.12 mg/L (≈ 0.345 µM)
- MIC (Klebsiella pneumoniae): 0.12 mg/L (≈ 0.345 µM)
- MIC (Morganella morganii): 0.25 mg/L (≈ 0.72 µM)
- MIC (Proteus vulgaris): 0.25 mg/L (≈ 0.72 µM)
- MIC [5]: 0.12 mg/L (≈ 0.345 µM)
- MIC (Staphylococcus aureus [6]): 0.25 mg/L (≈ 0.72 µM)
- MIC (Enterococcus faecalis): 0.5 mg/L (≈ 1.44 µM)
- MIC (Enterobacter cloacae): 0.25 mg/L (≈ 0.72 µM)
- MIC (Pseudomonas aeruginosa [8]): 2 mg/L (≈ 5.76 µM)

Compound: CNC1CN(c2cc3c(cc2F)c(=O)c(C(=O)O)cn3C2CC2)C1
- AUC (Mus musculus [1]): 4.2 µg·h/mL
- MIC (Bacillus cereus): 0.12 mg/L (≈ 0.362 µM)
- MIC (Bacillus subtilis): 0.03 mg/L (≈ 0.0905 µM)
- MIC (Escherichia coli [2]): 0.03 mg/L (≈ 0.0905 µM)
- ED50 (Escherichia coli [3]): 3.8 mg/kg
- MIC (Klebsiella pneumoniae): 0.03 mg/L (≈ 0.0905 µM)
- MIC (Morganella morganii): 0.03 mg/L (≈ 0.0905 µM)
- ED50 (Pseudomonas aeruginosa [4]): 145 mg/kg
- MIC (Proteus vulgaris): 0.25 mg/L (≈ 0.754 µM)
- MIC [5]: 0.12 mg/L (≈ 0.362 µM)
- MIC (Staphylococcus aureus [6]): 0.25 mg/L (≈ 0.754 µM)
- ED50 (Staphylococcus aureus [7]): 36.3 mg/kg
- MIC (Enterococcus faecalis): 1 mg/L (≈ 3.02 µM)
- MIC (Enterobacter cloacae): 0.03 mg/L (≈ 0.0905 µM)
- MIC (Pseudomonas aeruginosa [8]): 0.5 mg/L (≈ 1.51 µM)

Compound: CN(C)C1CN(c2c(F)cc3c(=O)c(C(=O)O)cn(C4CC4)c3c2F)C1
- AUC (Mus musculus [1]): 38.2 µg·h/mL
- MIC (Bacillus cereus): 0.25 mg/L (≈ 0.688 µM)
- MIC (Bacillus subtilis): 0.015 mg/L (≈ 0.0413 µM)
- MIC (Escherichia coli [2]): 0.06 mg/L (≈ 0.165 µM)
- ED50 (Escherichia coli [3]): 1.7 mg/kg
- MIC (Klebsiella pneumoniae): 0.06 mg/L (≈ 0.165 µM)
- MIC (Morganella morganii): 0.12 mg/L (≈ 0.33 µM)
- ED50 (Pseudomonas aeruginosa [4]): 90.8 mg/kg
- MIC (Proteus vulgaris): 0.25 mg/L (≈ 0.688 µM)
- MIC [5]: 0.25 mg/L (≈ 0.688 µM)
- MIC (Staphylococcus aureus [6]): 0.25 mg/L (≈ 0.688 µM)
- ED50 (Staphylococcus aureus [7]): 19.8 mg/kg
- MIC (Enterococcus faecalis): 1 mg/L (≈ 2.75 µM)
- MIC (Enterobacter cloacae): 0.06 mg/L (≈ 0.165 µM)
- MIC (Pseudomonas aeruginosa [8]): 2 mg/L (≈ 5.5 µM)
